Sampled rows, rich in hits. Any-hit rate of the full collection: about 1.8%.
NPY-Y1 PAM-ag: NPY-Y1 receptor potentiators or agonists, primary screen, cell-based; hit rate 0.37% among 220,000; Neuropeptide Y receptor type 1 (Homo sapiens), P25929; activation, % at 3.6 µM; NPY-Y1 expressing cells, potentiator/agonist activation; in the data active = activation above about 33%, passing the limit was not always enough;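 note: cells stimulated with NPY at EC10 then isoproterenol at EC100; 0% = low agonist plus stimulus and 100% = saturating agonist plus stimulus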
Target sequence (P25929 whole entry, looked up): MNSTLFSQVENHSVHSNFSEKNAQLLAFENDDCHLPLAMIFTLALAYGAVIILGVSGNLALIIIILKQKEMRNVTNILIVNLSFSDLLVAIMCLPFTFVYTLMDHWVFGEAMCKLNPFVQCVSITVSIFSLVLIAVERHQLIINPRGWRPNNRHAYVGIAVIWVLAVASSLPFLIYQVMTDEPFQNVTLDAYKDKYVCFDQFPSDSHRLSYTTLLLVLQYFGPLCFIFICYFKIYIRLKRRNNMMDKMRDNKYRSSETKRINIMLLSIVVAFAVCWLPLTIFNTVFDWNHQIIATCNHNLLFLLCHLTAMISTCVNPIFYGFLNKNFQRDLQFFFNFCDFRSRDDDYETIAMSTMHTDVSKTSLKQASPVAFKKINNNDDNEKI
NPY-Y2 antag: NPY-Y2 receptor antagonists, primary screen, cell-based; hit rate 0.99% among 140,000; NPY-Y2 expressing cells, antagonist mode; Neuropeptide Y receptor type 2 (Homo sapiens), P49146; inhibition, % at 2.7 µM; in the data active = inhibition above about 17%;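 note: 0% = vehicle with agonist challenge and 100% = reference antagonist with challenge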
NPY-Y2 PAM-ag: NPY-Y2 potentiators or agonists, primary screen, cell-based; cells expressing NPY-Y2, potentiator/agonist read-out; hit rate 0.45% among 220,000; activation, % at 3.6 µM; in the data active = activation above about 27%;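 note: cells stimulated with NPY near EC25 plus isoproterenol at EC100; 0% = vehicle plus submaximal agonist and 100% = vehicle plus saturating agonist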
NPY Y1 blocker: NPY-Y1 receptor antagonists, primary screen, cell-based | AID 1040, 2008 | Neuropeptide Y receptor type 1 (Homo sapiens), P25929 | hit rate 1% among 200,000 | HEK293-CNG Y1 cells, membrane potential fluorescence; NPY at EC95, then isoproterenol | inhibition, % at 3.6 µM;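 active = inhibition above the campaign mean inhibition of all tested compounds plus 3 SD, cut at about 20% in these data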;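 note: 0% = DMSO wells given NPY plus isoproterenol and 100% = isoproterenol alone without NPY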
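Assay system: HEK293 cells with Y1 receptor plus CNG channel | Probe or stimulus: NPY (25 nM), isoproterenol (1 µM), Ro 20-1724 (25 µM) | Timing: Compound incubation 1 h at room temperature, readout 45 min post-stimulation | Measured by: Membrane-potential fluorescent dye readout | Benchmarks: High control isoproterenol alone, low control NPY with isoproterenol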
NPY-Y1 confirm: NPY-Y1 potentiators or agonists, confirmation, cell-based | shares compounds with NPY-Y1 PAM-ag | cell-based NPY-Y1 potentiator/agonist assay | activation, % at 3.6 µM | hit rate 20% among 280 | AID 1546, 2009; in the data active = activation above about 45%;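 note: cells challenged with NPY at its EC10 plus isoproterenol stimulus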
NPY-Y2 counter: NPY-Y2 potentiators or agonists, counter-screen for NPY-Y1 potentiator project, cell-based, fluorescence; AID 1649, 2009; hit rate 20% among 280; HEK293-CNG cells, membrane-potential fluorescence (FLIPR), 1536-well; activation, % at 3.6 µM; shares compounds with NPY-Y1 PAM-ag; in the data active = activation above about 33%
NPY-Y1 ag: NPY-Y1 direct agonists without NPY, confirmation, counter-screen for NPY-Y1 potentiator project, cell-based, fluorescence | shares compounds with NPY-Y1 PAM-ag | HEK293 Y1-CNGC, membrane potential fluorescence, agonist mode | activation, % at 3.6 µM | hit rate 50% among 280 | AID 1697, 2009;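 active = percent activation above the mean of DMSO-only control wells plus 3 SD of those wells, cut at about 18% in these data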;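 note: cells challenged with isoproterenol plus Ro 20-1724 with no NPY in test wells; Y1 agonism lowers isoproterenol-driven cAMP and reduces probe fluorescence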
NPY-Y2 agonist: NPY-Y2 direct agonists without NPY, counter-screen for NPY-Y1 potentiator project, cell-based, fluorescence; HEK293 Y2-CNGC, membrane potential fluorescence, agonist mode; AID 1698, 2009; shares compounds with NPY-Y1 PAM-ag; activation, % at 3.6 µM; hit rate 67% among 280;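 active = activation above the solvent-only control wells' mean plus 3 SD, cut at about 11% in these data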;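 note: 0% = DMSO with isoproterenol and 100% = 40 nM NPY maximal response; agonism lowers cAMP so well fluorescence drops in active wells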
CNGC inh 2: CNGC cAMP sensor activity inhibitors, counter-screen for NPY-Y1 potentiator/agonist project, cell-based, HEK293-CNG parental, membrane potential fluorescence, Y1 set | shares compounds with NPY-Y1 PAM-ag | isoproterenol cAMP | inhibition, % at 3.6 µM | hit rate 42% among 280;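 active = inhibition above the mean of stimulated solvent-only control wells plus 3 SD, cut at about 22% in these data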;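 note: 0% = isoproterenol-stimulated DMSO wells and 100% = unstimulated DMSO wells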
Active calls of the source: *; nt = no result shown.

SMILES	NPY-Y1 PAM-ag	NPY-Y2 antag	NPY-Y2 PAM-ag	NPY Y1 blocker	NPY-Y1 confirm	NPY-Y2 counter	NPY-Y1 ag	NPY-Y2 agonist	CNGC inh 2
N#C/C(=C\c1ccc(O)c([N+](=O)[O-])c1)c1nc2ccccc2s1	39*	nt	7	-7	15	12	9	4	16
Cc1ccc2cc3c(NC(=O)C(C)C)nn(C)c3nc2c1	37*	-1	10	2	-3	-4	-2	6	1
C=CCNCCOc1ccc(C)cc1[N+](=O)[O-]	39*	nt	4	-2	0	5	-2	4	3
O=C(Nc1ccncc1)c1ccc2c(c1)C(=O)N(C1CCCCC1)C2=O	45*	2	1	-1	2	17	18*	5	2
CCOC(=O)CSC1=C(C#N)C(c2ccc(Cl)cc2)CC(=O)N1 (stereo not given)	10	2	0	2	nt	nt	nt	nt	nt
Cc1cc(C)c2nc(SCC(=O)NC(=O)c3cccn3C)cc(C)c2c1	-11	nt	7	3	nt	nt	nt	nt	nt
COc1ccc(C2=CC(=O)C=CC2=O)cc1	7	nt	-16	nt	nt	nt	nt	nt	nt
Cc1ccccc1C(=O)N1CCN(c2ccc(NC(=S)NC(=O)c3cccs3)cc2)CC1	36*	nt	15	-6	0	14	11	15*	19
Cc1nc2ccccn2c(=O)c1CCN1CCC(C(=O)c2ccc(F)cc2)CC1	-35	2	-3	4	nt	nt	nt	nt	nt
O=C(COc1ccc(Cl)cc1Cl)NCCSc1ccc(Cl)cc1	91*	7	-33	18	-36	-23	-21	-1	-26
Cc1ccc(OCC(=O)Nc2ccccc2-c2ccccc2)cc1	-43	7	-36	7	nt	nt	nt	nt	nt
Cc1noc2ncnc(Sc3ccc(Cl)cc3)c12	66*	11	4	-2	-4	-6	-11	6	-7
COc1ccc(NC(=O)CSc2nnc(NC(C)=O)s2)c([N+](=O)[O-])c1	2	nt	-3	1	nt	nt	nt	nt	nt
COC(=O)CSc1nc2ccc(N)cc2s1	45*	nt	21	-5	92*	67*	71*	64*	85*
COc1cccc(/C=C/C(=O)OCC(=O)NCC2CCCO2)c1OC (stereo not given)	-22	2	-1	4	nt	nt	nt	nt	nt
COc1ccc(CC(=O)Nc2ccc(C(C)=O)cc2)cc1	37*	nt	14	-9	23	15	33*	35*	31*
O=C(c1ccccc1)N1CCN(c2n[nH]c(=O)[nH]c2=O)CC1	45*	nt	9	6	0	0	-4	-3	-3
COC(=O)c1ccc(NC(=O)CN(c2ccc(OC)cc2)S(C)(=O)=O)cc1	43*	-5	9	-7	30	16	41*	33*	32*
CC(=O)c1ccc(NC(=O)CC23CC4CC(C2)CC(n2nnc(C)n2)(C4)C3)cc1	-5	nt	1	-6	nt	nt	nt	nt	nt
O=C1C(=O)N(Cc2ccco2)C(c2cccs2)/C1=C(\O)c1cccc([N+](=O)[O-])c1 (stereo not given)	-8	nt	10	nt	nt	nt	nt	nt	nt
N#CC1=C(N)OC2=C(C(=O)CC(c3ccco3)C2)C1c1ccc(OCc2c(F)cccc2Cl)cc1 (stereo not given)	63*	3	-27	1	-2	-10	-3	-10	-3
Cn1cc([N+](=O)[O-])c(C(=O)Nc2ccc(C3CCCCC3)cc2)n1	37*	nt	22	-10	36	19	19*	17*	15
CCOCCOC(=O)COc1ccc(N2C(=O)c3ccccc3C2=O)cc1	44*	2	11	-3	83*	55*	63*	44*	80*
O=C(c1ccc(N2C(=O)C3C4c5ccccc5C(c5ccccc54)C3C2=O)cc1)N1CCOCC1 (stereo not given)	21	4	10	5	nt	nt	nt	nt	nt
CN1CCN(C(=O)C23CC4CC(C2)CC(c2ccccc2)(C4)C3)CC1	-1	nt	-14	0	nt	nt	nt	nt	nt
SMILES	NPY-Y1 PAM-ag	NPY-Y2 antag	NPY-Y2 PAM-ag	NPY Y1 blocker	NPY-Y1 confirm	NPY-Y2 counter	NPY-Y1 ag	NPY-Y2 agonist	CNGC inh 2
[O-]/C(=C(\C(=S)Nc1ccc(SC(F)F)cc1)[n+]1ccccc1)c1ccc(Cl)cc1Cl	37*	nt	21	-7	48*	26	36*	31*	47*
N=c1c2c(-c3ccccc3)c(-c3ccccc3)n(Cc3ccco3)c2ncn1CCCO	-47	nt	-46	nt	nt	nt	nt	nt	nt
O=C(c1cc(-c2cccc(O)c2)on1)N1CCN(C(c2ccccc2)c2ccccc2)CC1	32*	1	-6	8	32	5	18*	16*	7
Nn1c(SCc2cc([N+](=O)[O-])cc3c2OCOC3)nnc1-c1cccnc1	13	nt	7	9	nt	nt	nt	nt	nt
O=C(Nc1cccnc1)c1ccc(COc2cc(Cl)ccc2Cl)o1	54*	2	6	-10	18	8	14	16*	18
O=C(Nc1ccc([N+](=O)[O-])cc1)C(=O)Nc1cccc(C(=O)O)c1	52*	nt	35	nt	36	19	24*	8	35*
Cn1c(=O)[nH]c(=O)c2c1nc(N1CCCCC1)n2CCSc1nc2ccccc2o1	40*	0	7	1	-3	2	1	9	3
O=C(N/N=C/c1c[nH]c2ccc(Br)cc12)C1CC1	58*	nt	28	nt	40	34*	50*	43*	47*
N#Cc1c(-c2ccccc2)c(-c2ccccc2)nn(CC(=O)NNC(=O)Nc2ccc(Cl)c(Cl)c2)c1=O	38*	-1	5	-10	43	28	34*	32*	32*
COc1ccc(C(=O)/C=C/Nc2ccc(S(=O)(=O)Nc3onc(C)c3C)cc2)cc1	1	2	-7	-3	nt	nt	nt	nt	nt
COc1ccc(Oc2c(Cl)cnn(-c3ccc(Cl)c(Cl)c3)c2=O)cc1	82*	-1	20	-5	78*	49*	61*	43*	65*
CCC(SC1=N/C(=C/c2ccccc2OC)C(=O)N1c1ccccc1)C(=O)Nc1cc(C)on1 (stereo not given)	-6	1	-16	-1	nt	nt	nt	nt	nt
COc1ccc(S(=O)(=O)CC2(O)CCN(C(=O)CC(C)C)CC2)cc1	6	nt	-10	5	nt	nt	nt	nt	nt
Cc1cc(C)cc(NC(=S)/C(=C(\[O-])c2ccc(Cl)cc2Cl)[n+]2ccccc2)c1	-22	nt	-8	16	nt	nt	nt	nt	nt

Screening data deposited in PubChem by The Scripps Research Institute Molecular Screening Center.
